For 18 molecules, IC50, inhibition and Activity results are on record in ChEMBL document CHEMBL5257104, “Identification of a novel spirocyclic Nek2 inhibitor using high throughput virtual screening” (Bioorg Med Chem Lett, 2023).

Molecules are shown by their SMILES. Active and inactive are the calls of the source. The calls are words filed in the database; no cut-off is given here.

In assay [1] the target is T1, Serine/threonine-protein kinase Nek2 (Homo sapiens, UniProt P51955).
T1 sequence (P51955 whole entry): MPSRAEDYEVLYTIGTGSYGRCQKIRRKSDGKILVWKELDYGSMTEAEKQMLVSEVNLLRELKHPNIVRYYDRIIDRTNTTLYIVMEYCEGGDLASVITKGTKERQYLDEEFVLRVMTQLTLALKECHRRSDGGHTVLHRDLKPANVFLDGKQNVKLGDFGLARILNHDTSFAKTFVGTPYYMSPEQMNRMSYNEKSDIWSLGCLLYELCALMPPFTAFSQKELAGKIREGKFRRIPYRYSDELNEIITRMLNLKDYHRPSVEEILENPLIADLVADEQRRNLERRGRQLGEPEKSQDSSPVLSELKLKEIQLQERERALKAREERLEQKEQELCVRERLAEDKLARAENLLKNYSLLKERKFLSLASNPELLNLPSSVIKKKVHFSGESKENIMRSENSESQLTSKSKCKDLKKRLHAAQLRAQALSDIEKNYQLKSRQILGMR
Put plainly: Inhibition of human recombinant Nek2 in presence of 50 uM ATP by ADP-Glo kinase assay. A digest of the protocol: (§1)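 Kinase activity was measured at 50 μM ATP using recombinant enzyme. A concentration-response curve was generated for each kinase, and IC50 was obtained by fitting the data.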
In general terms: ADP-Glo first removes unused ATP, then detects ADP through luciferase.

For assay [2], the target named is T1, Serine/threonine-protein kinase Nek2. Briefly: Inhibition of human recombinant Nek2 in presence of 150 uM ATP by ADP-Glo kinase assay. A digest of the protocol:
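Recombinant human Nek2 kinase activity assay run with ATP raised threefold, from the standard 50 μM to 150 μM. Inhibitor tested over a concentration series, and IC50 obtained by fitting the concentration-response curve.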

The target in another assay is T2, Aurora kinase A (Homo sapiens, UniProt O14965).
T2 sequence (O14965 whole entry): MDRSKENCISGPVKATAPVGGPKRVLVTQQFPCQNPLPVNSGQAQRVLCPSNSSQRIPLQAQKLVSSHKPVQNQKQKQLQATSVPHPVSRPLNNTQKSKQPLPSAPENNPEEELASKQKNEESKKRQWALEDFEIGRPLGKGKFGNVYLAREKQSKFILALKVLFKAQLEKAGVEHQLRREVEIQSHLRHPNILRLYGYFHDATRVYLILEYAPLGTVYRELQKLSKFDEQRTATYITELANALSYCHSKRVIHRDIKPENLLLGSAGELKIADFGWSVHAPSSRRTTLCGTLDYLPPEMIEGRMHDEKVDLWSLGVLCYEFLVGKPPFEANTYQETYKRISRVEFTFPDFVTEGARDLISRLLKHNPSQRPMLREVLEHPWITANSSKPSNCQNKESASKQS
Briefly: Inhibition of Aurora A (unknown origin). In short, it runs like this:
as §1

The target in assay [3] is Cyclin-dependent kinase 1 (Homo sapiens, UniProt P06493). Briefly: Inhibition of CDK1 (unknown origin). A digest of the protocol: as §1
For assay [4], the target named is Serine/threonine-protein kinase Nek7 (Homo sapiens, UniProt Q8TDX7). Briefly: Inhibition of Nek7 (unknown origin). In short, it runs like this:
as §1

Assay [5] addresses Serine/threonine-protein kinase PLK1 (Homo sapiens, UniProt P53350). Put plainly: Inhibition of Plk1 (unknown origin). In short, it runs like this: as §1
Assay [6] deals with A549. Put plainly: Inhibition of Akt phosphorylation at S473 residue in human A549 cells by Western blotting analysis. Type of assay: cell-based. The settings on record: dose 5-20 µM. In short, it runs like this: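 A549 cells were treated for 24 h across several concentrations. Ser-473 phospho-Akt was detected by Western blot with GAPDH as the loading control. DMSO served as vehicle control and a reference Nek2 inhibitor as positive control.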

Assay [7] deals with A549. Briefly: Cytotoxicity against human A549 cells assessed as inhibition of cell growth by MTT assay. Type of assay: functional, cell-based. In short, it runs like this: (§2)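 Cell viability read by MTT assay across a range of concentrations. EC50 taken from the dose-response curve. See Supporting Information, Section III, for details not given here.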
The next assay deals with MDA-MB-231. Put plainly: Cytotoxicity against human MDA-MB-231 cells assessed as inhibition of cell growth by MTT assay. Type of assay: functional, cell-based. In short, it runs like this: as §2
(In general: Formazan colour is commonly taken as a measure of viable cells.)

Assay [8] relates to A549. Briefly: Antimigratory activity against human A549 cells at 50 to 100 uM by wound healing assay. Type of assay: functional, cell-based. To be noted: dose 50-100 µM. In short, it runs like this:
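A549 monolayers were scratched and treated. Migration was judged by imaging wound boundaries at the initial scratch (t = 0) and at 24 hr post-treatment, compared with vehicle control.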

Sequence of Serine/threonine-protein kinase Nek7 (Q8TDX7 whole entry): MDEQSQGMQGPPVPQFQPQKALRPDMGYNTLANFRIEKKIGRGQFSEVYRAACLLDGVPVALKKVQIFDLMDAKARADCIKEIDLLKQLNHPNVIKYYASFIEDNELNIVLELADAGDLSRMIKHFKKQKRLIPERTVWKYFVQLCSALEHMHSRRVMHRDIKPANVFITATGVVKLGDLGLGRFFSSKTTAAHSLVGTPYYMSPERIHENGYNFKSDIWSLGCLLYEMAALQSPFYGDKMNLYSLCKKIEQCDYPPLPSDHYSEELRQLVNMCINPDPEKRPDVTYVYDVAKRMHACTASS
Sequence of Serine/threonine-protein kinase PLK1 (P53350 whole entry): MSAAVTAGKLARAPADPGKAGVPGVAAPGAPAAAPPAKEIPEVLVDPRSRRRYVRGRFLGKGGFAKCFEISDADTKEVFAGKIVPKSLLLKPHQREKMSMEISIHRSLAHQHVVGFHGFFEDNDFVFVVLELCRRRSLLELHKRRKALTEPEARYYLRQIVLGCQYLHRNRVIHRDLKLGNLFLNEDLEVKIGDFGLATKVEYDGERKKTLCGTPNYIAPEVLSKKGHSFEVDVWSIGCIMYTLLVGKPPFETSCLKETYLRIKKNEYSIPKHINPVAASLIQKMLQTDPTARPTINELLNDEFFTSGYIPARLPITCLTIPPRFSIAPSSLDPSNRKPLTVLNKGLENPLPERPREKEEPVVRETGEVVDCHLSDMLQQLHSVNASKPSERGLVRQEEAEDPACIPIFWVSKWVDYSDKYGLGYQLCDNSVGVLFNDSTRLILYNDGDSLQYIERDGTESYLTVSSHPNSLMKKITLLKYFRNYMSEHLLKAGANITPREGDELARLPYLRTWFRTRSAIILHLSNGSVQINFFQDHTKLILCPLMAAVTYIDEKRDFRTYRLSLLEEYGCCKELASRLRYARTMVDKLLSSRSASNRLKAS
Sequence of Cyclin-dependent kinase 1 (P06493 whole entry): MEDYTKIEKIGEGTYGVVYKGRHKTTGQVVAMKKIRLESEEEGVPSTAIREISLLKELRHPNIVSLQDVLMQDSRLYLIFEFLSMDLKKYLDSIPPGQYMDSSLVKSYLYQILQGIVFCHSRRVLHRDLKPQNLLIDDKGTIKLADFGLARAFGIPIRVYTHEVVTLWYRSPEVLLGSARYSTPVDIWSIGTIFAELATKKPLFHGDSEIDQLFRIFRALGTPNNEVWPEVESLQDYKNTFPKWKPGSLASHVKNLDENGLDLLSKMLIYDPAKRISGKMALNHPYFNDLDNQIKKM

The term IC50 denotes the concentration at which inhibition is half-maximal. `CCOC(=O)c1ccc(S(=O)(=O)N2CCC3(CC2)N=C(c2ccc(Br)cc2)C(=O)N3)cc1`: in [1], the 50% inhibitory concentration (IC50) turned out to be 14.6 µM. On to `Cc1cc(C)c(S(=O)(=O)N2CCC3(CC2)N=C(c2ccc(Br)cc2)C(=O)N3)c(C)c1`, for which the 50% inhibitory concentration (IC50) in assay [1] was found to be 9.8 µM. Take `CS(=O)(=O)N1CCC2(CC1)NCC(=O)N2`: the half-inhibitory concentration (IC50) in assay [1] came to 32.1 µM.

With `O=C1NC2(CCN(S(=O)(=O)c3ccccc3)CC2)N=C1c1ccccc1`, in [1], the IC50 stood at 8.1 µM. Still for that read-out and setting: then `O=C1NC2(CCN(S(=O)(=O)c3ccccc3)CC2)N=C1c1ccc(Cl)cc1`, with 6 µM; and `O=C1CNC2(CCNCC2)N1`, with 32.5 µM; and `O=C1NC2(CCN(S(=O)(=O)c3cccs3)CC2)N=C1c1ccc(Br)cc1`, with 5.6 µM. As to `O=C1NC2(CCN(S(=O)(=O)c3ccccc3)CC2)N=C1c1ccc(F)cc1`, the IC50 in assay [1] amounted to 4.5 µM. On the same count and under the same terms, as for `O=C1NC2(CCN(S(=O)(=O)Cc3ccccc3)CC2)N=C1c1ccc(Br)cc1`, the figure is 6.8 µM. With `CC(C)(C)c1ccc(S(=O)(=O)N2CCC3(CC2)N=C(c2ccc(Br)cc2)C(=O)N3)cc1`, the 50% inhibitory concentration (IC50) in assay [1] was 5 µM. Regarding `O=C1NC2(CCN(C(=O)c3ccccc3)CC2)N=C1c1ccc(Br)cc1`, in assay [1], the 50% inhibitory concentration (IC50) was 9.2 µM.

As to `CN1CCC2(CC1)NCC(=O)N2`, the IC50 in assay [1] stood at 58.1 µM.

In the case of `Cc1ccc(C2=NC3(CCN(S(C)(=O)=O)CC3)NC2=O)cc1`, the IC50 in assay [1] was 4.9 µM. Turning to `CS(=O)(=O)N1CCC2(CC1)N=C(c1ccc(Br)cc1)C(=O)N2`, the half-maximal inhibitory concentration (IC50) turned out to be 2.4 µM in assay [1]; 17.1 µM in assay [2]; 21.3 µM on Aurora kinase A; 29.3 µM in [3]; 28.8 µM in assay [4]; 20.4 µM in assay [5]. Further, the IC50 with A549 [7] was 22.7 µM; in the assay with MDA-MB-231, 18.1 µM. Also, the inhibition result with A549 [6] is “Dose-Dependent Effect”. Further, the result in the assay on A549 [8] was Active. Turning to `Cc1ccc(C2=NC3(CCN(S(C)(=O)=O)CC3)NC2=O)cc1C`, the concentration for half-maximal inhibition (IC50) in [1] came out at 3.2 µM. Same read-out and setting: as for `Cc1ccc(S(=O)(=O)N2CCC3(CC2)N=C(c2ccc(Br)cc2)C(=O)N3)cc1C`, the figure is 12.3 µM; as for `O=C1NC2(CCN(S(=O)(=O)c3ccccc3)CC2)N=C1c1ccc(Br)cc1`, 9.3 µM; as for `CC(C)(C)c1ccc(C2=NC3(CCN(S(C)(=O)=O)CC3)NC2=O)cc1`, 8.7 µM.
